Results published in ChEMBL document CHEMBL4393677, “Comparative analysis of pyrimidine substituted aminoacyl-sulfamoyl nucleosides as potential inhibitors targeting class I aminoacyl-tRNA synthetases” (Eur J Med Chem, 2019).
Active and inactive are the calls of the source. The calls are words filed in the database; no cut-off is given here.

Columns and labels:
[1] = molecular target: T1, Tyrosine--tRNA ligase (Escherichia coli (strain K12)) (UniProt P0AGJ9); test: Inhibition of tyrRS in Escherichia coli BL21 (DE3) pLysS S30 extract over expressing RimI incubated for 5 to 60 mins in presence of 14C-labeled tyrosine by liquid scintillation counting method
T1 sequence (whole entry): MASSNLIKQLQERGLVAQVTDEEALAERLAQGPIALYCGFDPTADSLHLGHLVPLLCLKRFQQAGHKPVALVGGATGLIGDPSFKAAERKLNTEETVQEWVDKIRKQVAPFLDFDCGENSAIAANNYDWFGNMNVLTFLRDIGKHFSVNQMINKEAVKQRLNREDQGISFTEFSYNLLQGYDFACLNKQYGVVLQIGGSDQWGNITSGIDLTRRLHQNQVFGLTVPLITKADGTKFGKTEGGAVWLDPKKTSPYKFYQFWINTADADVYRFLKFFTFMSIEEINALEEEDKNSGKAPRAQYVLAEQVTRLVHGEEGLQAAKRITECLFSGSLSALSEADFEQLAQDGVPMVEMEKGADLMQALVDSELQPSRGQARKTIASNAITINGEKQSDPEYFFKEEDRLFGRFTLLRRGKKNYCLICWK

[2] = molecular target: Leucine--tRNA ligase (Escherichia coli (strain K12)) (UniProt P07813); test: Inhibition of leuRS in Escherichia coli BL21 (DE3) pLysS S30 extract over expressing YhhY incubated for 60 mins in presence of 14C-labeled leucine by liquid scintillation counting method
Chain of Leucine--tRNA ligase (Escherichia coli (strain K12)) (P07813 whole entry): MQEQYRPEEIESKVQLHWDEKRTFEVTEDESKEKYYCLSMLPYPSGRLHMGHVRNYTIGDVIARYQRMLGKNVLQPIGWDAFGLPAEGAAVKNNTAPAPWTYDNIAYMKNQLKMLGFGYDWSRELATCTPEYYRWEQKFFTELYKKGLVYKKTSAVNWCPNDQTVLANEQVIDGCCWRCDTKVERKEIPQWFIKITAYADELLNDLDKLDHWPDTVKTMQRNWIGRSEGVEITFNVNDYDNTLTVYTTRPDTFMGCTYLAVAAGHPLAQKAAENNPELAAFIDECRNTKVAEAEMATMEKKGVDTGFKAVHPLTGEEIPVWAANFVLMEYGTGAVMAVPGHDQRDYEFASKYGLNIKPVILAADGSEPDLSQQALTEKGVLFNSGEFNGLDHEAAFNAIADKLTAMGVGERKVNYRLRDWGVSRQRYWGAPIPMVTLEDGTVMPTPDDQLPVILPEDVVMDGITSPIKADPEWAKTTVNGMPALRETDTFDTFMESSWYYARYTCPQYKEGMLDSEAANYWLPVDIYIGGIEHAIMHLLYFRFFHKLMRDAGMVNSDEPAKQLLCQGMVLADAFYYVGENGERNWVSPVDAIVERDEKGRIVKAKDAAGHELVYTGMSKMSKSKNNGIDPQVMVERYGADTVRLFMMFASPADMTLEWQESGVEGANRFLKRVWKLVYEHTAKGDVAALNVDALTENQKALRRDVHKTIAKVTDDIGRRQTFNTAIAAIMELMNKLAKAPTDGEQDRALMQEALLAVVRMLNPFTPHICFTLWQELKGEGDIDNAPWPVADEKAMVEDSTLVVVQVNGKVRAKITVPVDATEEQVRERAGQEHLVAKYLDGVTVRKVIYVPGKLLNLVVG

[3] = molecular target: Isoleucine--tRNA ligase (Escherichia coli K-12) (UniProt P00956); test: Inhibition of ileRS in Escherichia coli BL21 (DE3) pLysS S30 extract over expressing RimL incubated for 5 to 60 mins in presence of 14C-labeled isoleucine and acetyl-CoA by liquid scintillation counting method
Chain of Isoleucine--tRNA ligase (Escherichia coli K-12) (P00956 whole entry): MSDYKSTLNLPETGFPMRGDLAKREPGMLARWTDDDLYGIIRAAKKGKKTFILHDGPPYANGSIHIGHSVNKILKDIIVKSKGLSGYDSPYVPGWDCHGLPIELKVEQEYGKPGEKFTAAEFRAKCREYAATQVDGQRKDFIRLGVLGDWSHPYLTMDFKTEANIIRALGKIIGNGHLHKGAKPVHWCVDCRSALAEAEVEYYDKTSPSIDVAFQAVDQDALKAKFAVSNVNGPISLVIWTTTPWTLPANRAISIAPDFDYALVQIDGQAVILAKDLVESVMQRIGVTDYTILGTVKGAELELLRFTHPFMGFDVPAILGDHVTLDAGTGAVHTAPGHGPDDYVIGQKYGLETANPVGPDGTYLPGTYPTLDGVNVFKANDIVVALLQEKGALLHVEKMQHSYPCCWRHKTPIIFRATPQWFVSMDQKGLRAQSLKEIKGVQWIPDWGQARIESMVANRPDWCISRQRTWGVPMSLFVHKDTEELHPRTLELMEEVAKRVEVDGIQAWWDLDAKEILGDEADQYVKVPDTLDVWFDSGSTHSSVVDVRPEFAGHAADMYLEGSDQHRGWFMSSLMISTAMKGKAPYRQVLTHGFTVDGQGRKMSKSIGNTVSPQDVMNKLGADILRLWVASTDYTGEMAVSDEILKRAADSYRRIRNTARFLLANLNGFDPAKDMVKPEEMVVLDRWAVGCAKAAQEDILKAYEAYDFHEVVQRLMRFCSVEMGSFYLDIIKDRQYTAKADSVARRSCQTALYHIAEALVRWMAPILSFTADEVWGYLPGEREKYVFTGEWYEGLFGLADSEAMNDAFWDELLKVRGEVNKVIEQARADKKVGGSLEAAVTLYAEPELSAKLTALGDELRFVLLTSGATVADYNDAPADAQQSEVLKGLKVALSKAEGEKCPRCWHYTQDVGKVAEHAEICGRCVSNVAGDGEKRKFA

[4] = molecular target: Isoleucine--tRNA ligase (Escherichia coli K-12) (UniProt P00956); test: Inhibition of ileRS in Escherichia coli NCIB 8743 S30 extract assessed as aminoacylation at 250 nM incubated for 5 mins in presence of 14C-labeled isoleucine by liquid scintillation counting method relative to control; set-up: scale not given: the % may be the effect or the level left
How it was run: (§1)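 S30 extract from cells grown in LB at 37 °C to OD600 1.2, sonicated, twice clarified; diluted 10-fold. Inhibitor (5 µM stock) preincubated 5 min with extract, then aminoacylation at 37 °C with 30 mM Tris pH 8.0, 1 mM DTT, 5 g/L tRNA, 3 mM ATP, 30 mM KCl, 8 mM MgCl₂, ¹⁴C-Ile 15 µM or ¹⁴C-Tyr 9.66 µM; quenched at 1 min, TCA filters counted. Activity relative to no-inhibitor extract; mean of three.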

[5] = molecular target: Leucine--tRNA ligase (Escherichia coli (strain K12)) (UniProt P07813); test: Inhibition of leuRS in Escherichia coli BL21 (DE3) pLysS S30 extract over expressing YhhY incubated for 5 mins in presence of 14C-labeled leucine by liquid scintillation counting method
[6] = Stability of compound in Escherichia coli NCIB 8743 S30 extract assessed as compound degradation incubated for 48 hr in presence of 14C-labeled isoleucine and acetyl-CoA by liquid scintillation counting method; format: ADME, subcellular
How it was run: (§2)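 Inhibitor (5 μM stock) incubated at 37 °C up to 48 h with S30 extract (1:3), or with extract plus acetyl-CoA (10 mM stock) (1:1:3). Aliquots at set times added to aminoacylation mix (30 mM Tris pH 8.0, 1 mM DTT, tRNA, 3 mM ATP, 30 mM KCl, 8 mM MgCl₂, 10 μM ¹⁴C-isoleucine) at 37 °C; quenched after 1 min, ileRS activity by scintillation counting.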

[7] = molecular target: T1, Tyrosine--tRNA ligase (Escherichia coli (strain K12)); test: Inhibition of tyrRS in Escherichia coli BL21 (DE3) pLysS S30 extract over expressing SUMO incubated for 5 to 60 mins in presence of 14C-labeled tyrosine by liquid scintillation counting method
[8] = molecular target: Isoleucine--tRNA ligase (Escherichia coli K-12) (UniProt P00956); test: Inhibition of ileRS in Escherichia coli BL21 (DE3) pLysS S30 extract over expressing RimI incubated for 5 to 60 mins in presence of 14C-labeled isoleucine and acetyl-CoA by liquid scintillation counting method
[9] = molecular target: Isoleucine--tRNA ligase (Escherichia coli K-12) (UniProt P00956); test: Inhibition of ileRS in Escherichia coli BL21 (DE3) pLysS S30 extract over expressing SUMO incubated for 5 to 60 mins in presence of 14C-labeled isoleucine and acetyl-CoA by liquid scintillation counting method
[10] = molecular target: Isoleucine--tRNA ligase (Escherichia coli K-12, UniProt P00956); test: Inhibition of purified Escherichia coli BL21 (DE3) ileRS incubated for 10 mins in presence of 14C-labeled isoleucine by radiolabel transfer assay; conditions: read-out: Ki(app)
Chain of Isoleucine--tRNA ligase (P00956 whole entry): as above

[11] = molecular target: Isoleucine--tRNA ligase (Escherichia coli K-12) (UniProt P00956); test: Inhibition of ileRS in Escherichia coli BL21 (DE3) pLysS S30 extract over expressing YhhY incubated for 5 mins in presence of 14C-labeled isoleucine and acetyl-CoA by liquid scintillation counting method
[12] = molecular target: Isoleucine--tRNA ligase (Escherichia coli K-12) (UniProt P00956); test: Inhibition of ileRS in Escherichia coli BL21 (DE3) pLysS S30 extract over expressing YhhY incubated for 60 mins in presence of 14C-labeled isoleucine and acetyl-CoA by liquid scintillation counting method
[13] = Stability of compound in Escherichia coli NCIB 8743 S30 extract assessed as compound degradation incubated for 1 hr n presence of 14C-labeled isoleucine and acetyl-CoA by liquid scintillation counting method; format: ADME, subcellular; how it was run: as §2
[14] = Stability of compound in Escherichia coli NCIB 8743 S30 extract assessed as compound degradation at 0.25 uM in presence of 14C-labeled isoleucine and acetyl-CoA by liquid scintillation counting method; format: ADME, subcellular; how it was run: as §2
[15] = Stability of compound in Escherichia coli BL21 (DE3) pLysS S30 extract assessed as compound degradation at 0.25 uM in presence of 14C-labeled isoleucine and acetyl-CoA by liquid scintillation counting method; format: ADME, subcellular
[16] = molecular target: T1, Tyrosine--tRNA ligase (Escherichia coli (strain K12)); test: Inhibition of tyrRS in Escherichia coli NCIB 8743 S30 extract assessed as aminoacylation at 250 nM incubated for 5 mins in presence of 14C-labeled tyrosine by liquid scintillation counting method relative to control; set-up: scale not given: the % may be the effect or the level left; how it was run: as §1
[17] = molecular target: T2, Tyrosine--tRNA ligase (Escherichia coli (strain K12), UniProt P0AGJ9); test: Inhibition of purified Escherichia coli BL21 (DE3) tyrRS incubated for 10 mins in presence of 14C-labeled tyrosine by radiolabel transfer assay; conditions: read-out: Ki(app)
T2 sequence (P0AGJ9 whole entry): T1 sequence (whole entry)

[18] = molecular target: T1, Tyrosine--tRNA ligase (Escherichia coli (strain K12)); test: Inhibition of tyrRS in Escherichia coli BL21 (DE3) pLysS S30 extract over expressing YhhY incubated for 5 to 60 mins in presence of 14C-labeled tyrosine by liquid scintillation counting method
[19] = molecular target: T1, Tyrosine--tRNA ligase (Escherichia coli (strain K12)); test: Inhibition of tyrRS in Escherichia coli BL21 (DE3) pLysS S30 extract over expressing RimL incubated for 5 to 60 mins in presence of 14C-labeled tyrosine by liquid scintillation counting method relative to control
[20] = molecular target: Leucine--tRNA ligase (Escherichia coli (strain K12), UniProt P07813); test: Inhibition of purified Escherichia coli BL21 (DE3) leuRS incubated for 10 mins in presence of 14C-labeled leucine by radiolabel transfer assay; conditions: read-out: Ki(app)
Chain of Leucine--tRNA ligase (P07813 whole entry): as the sequence (P07813 whole entry) above

| Structure (SMILES) | inhibition [1] | inhibition [2] | inhibition [3] | Activity [4] [%] | inhibition [5] | Stability [6] | inhibition [7] | inhibition [8] | inhibition [9] | Ki [10] [nM] | inhibition [11] | inhibition [12] | Stability [13] | Stability [14] | Stability [15] | Activity [16] | Ki [17] [nM] | inhibition [18] | inhibition [19] | Ki [20] [nM] |
| --- | --- | --- | --- | --- | --- | --- | --- | --- | --- | --- | --- | --- | --- | --- | --- | --- | --- | --- | --- | --- |
| CC[C@H](C)[C@H](N)C(=O)NS(=O)(=O)OC[C@H]1O[C@@H](n2ccc(N)nc2=O)[C@H](O)[C@@H]1O | Active | inactive | inactive | 5 to 14 | Active | Stable | Active | Active | Active | 17.2 | Active | inactive | Stable |  |  |  |  |  |  |  |
| CC[C@H](C)[C@H](N)C(=O)NS(=O)(=O)OC[C@H]1O[C@@H](n2ccc(=O)[nH]c2=O)[C@H](O)[C@@H]1O | Active | inactive | inactive | 5 to 14 | Active | Stable | Active | Active | Active | 55 | Active | inactive | Stable | Stable | Stable |  |  |  |  |  |
| CC(C)C[C@H](N)C(=O)NS(=O)(=O)OC[C@H]1O[C@@H](n2ccc(N)nc2=O)[C@H](O)[C@@H]1O | Active |  | inactive |  |  |  | Active | Active | Active |  |  |  |  |  |  |  |  |  |  | 9.8 |
| CC(C)C[C@H](N)C(=O)NS(=O)(=O)OC[C@H]1O[C@@H](n2ccc(=O)[nH]c2=O)[C@H](O)[C@@H]1O | Active |  | inactive |  |  |  | Active | Active | Active |  |  |  |  |  |  |  |  |  |  | 20.8 |
| CC(C)C[C@H](N)C(=O)NS(=O)(=O)OC[C@H]1O[C@@H](n2ccc(=O)n(C)c2=O)[C@H](O)[C@@H]1O |  |  |  |  |  |  |  |  |  |  |  |  |  |  |  |  |  |  |  | 29.5 |
| Cn1c(=O)ccn([C@@H]2O[C@H](COS(=O)(=O)NC(=O)[C@@H](N)Cc3ccc(O)cc3)[C@@H](O)[C@H]2O)c1=O |  |  |  |  |  |  |  |  |  |  |  |  |  |  |  | 37 to 62% | 149 |  |  |  |
| CC[C@H](C)[C@H](N)C(=O)NS(=O)(=O)OC[C@H]1O[C@@H](n2ccc(=O)n(C)c2=O)[C@H](O)[C@@H]1O |  |  |  | 17 to 34 |  | Stable |  |  |  | 1040 |  |  | Stable |  |  |  |  |  |  |  |

Now from value to molecule:

| inhibition [1] | inhibition [2] | inhibition [3] | Activity [4] [%] | inhibition [5] | Stability [6] | inhibition [7] | inhibition [8] | inhibition [9] | Ki [10] [nM] | inhibition [11] | inhibition [12] | Stability [13] | Stability [14] | Stability [15] | Activity [16] | Ki [17] [nM] | inhibition [18] | inhibition [19] | Ki [20] [nM] | Structure (SMILES) |
| --- | --- | --- | --- | --- | --- | --- | --- | --- | --- | --- | --- | --- | --- | --- | --- | --- | --- | --- | --- | --- |
| Active | Active | inactive | 0.05 to 1.8 | Active | Stable | Active | Active | Active |  | Active | inactive | Stable | Stable | Stable |  |  |  |  |  | CC[C@H](C)[C@H](N)C(=O)NS(=O)(=O)OC[C@H]1O[C@@H](n2cnc3c(N)ncnc32)[C@H](O)[C@@H]1O |
| Active |  |  |  |  |  | Active | Active | Active |  |  |  |  |  |  | 37 to 62% | 43.4 | Active | Active |  | N[C@@H](Cc1ccc(O)cc1)C(=O)NS(=O)(=O)OC[C@H]1O[C@@H](n2ccc(=O)[nH]c2=O)[C@H](O)[C@@H]1O |
| Active |  |  |  |  |  | Active | Active | Active |  |  |  |  |  |  | inactive | 1480 | inactive |  |  | Nc1ccn([C@@H]2O[C@H](COS(=O)(=O)NC(=O)[C@@H](N)Cc3ccc(O)cc3)[C@@H](O)[C@H]2O)c(=O)n1 |
| Active |  | inactive |  |  |  | Active | Active | Active |  |  |  |  |  |  |  |  |  |  |  | CC(C)C[C@H](N)C(=O)NS(=O)(=O)OC[C@H]1O[C@@H](n2cnc3c(N)ncnc32)[C@H](O)[C@@H]1O |
| Active |  |  |  |  |  | Active | Active | Active |  |  |  |  |  |  | 0.05 to 1.8% |  | Active | Active |  | Nc1ncnc2c1ncn2[C@@H]1O[C@H](COS(=O)(=O)NC(=O)[C@@H](N)Cc2ccc(O)cc2)[C@@H](O)[C@H]1O |
